Results on 37 compounds are retold here after ChEMBL document CHEMBL1149323, “Synthesis and evaluation of dihydropyrroloquinolines that selectively antagonize P-glycoprotein” (J Med Chem, 2004).

Series [1] has as its target Multidrug resistance-associated protein 1 (Homo sapiens, UniProt P33527). The experiment in a line: MRP1 antagonism was determined percentage of MCF-7/VP cells surviving in the absence of vincristine/percentage of MCF-7/VP cells surviving in the presence of vincristine. Format: functional. The procedure, abridged: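 MCF-7/VP cells in RPMI 1640 with 10% FBS. Modulator at 10 μg/mL tested with or without 1 nM vincristine for 48 h, in triplicate. Sulforhodamine B read-out at 570 nm. Score = % survival without vincristine / % survival with vincristine; a score above 1.0 indicates chemosensitization.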

The test system of the next series is MCF7. The experiment in a line: Toxicity was determined against of MCF-7 cells at a dose of 10 ug/mL. The format is cell-based. The note with it: human. The procedure, abridged:
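Drug-sensitive MCF-7 cells exposed to 10 μg/mL compound for 48 h, in triplicate, with 1% ethanol solvent controls. Percentage of cells killed = percentage decrease in sulforhodamine B binding (570 nm) relative to control cultures.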

A short description of series [2]: Ratio of the Pgp to that of MRP1 was determined. Format: functional.
Series [3] concerns the target T1, ATP-dependent translocase ABCB1 (Homo sapiens, UniProt P08183). The experiment in a line: Pgp antagonism was determined percentage of NCI/ADR cells surviving in the absence of vinblastine/percentage of NCI/ADR cells surviving in the presence of vinblastine. Format: functional, cell-based. In outline: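 Modulator at 10 μg/mL tested with or without 50 nM vinblastine for 48 h, in triplicate. Survival read by sulforhodamine B at 570 nm against ethanol (1%) controls. Score = % survival without vinblastine / % survival with vinblastine.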

Series [4] in a line: Compound was evaluated for broad range of antagonistic activity against multi drug resistance-related protein (MRP) value expressed as IC20. The arrangement: unit not given here. The format is functional.
In series [5] the target is T1, ATP-dependent translocase ABCB1. The experiment in a line: Compound was evaluated for broad range of antagonistic activity against P-glycoprotein (Pgp) value expressed as IC20. Format: functional.
A further series relates to MCF-7 (Homo sapiens). Put plainly: Toxicity against MCF-7 cells.
Series [6] deals with Mus musculus. Put plainly: In vivo tumor growth inhibition in mice when […] at a day 1. Format: functional. The procedure, abridged:
(§1)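 Balb/c female mice, 6–8 weeks old, with 10^6 JC murine mammary adenocarcinoma cells injected subcutaneously in the right hind quarter. Treatment began once tumors were palpable (day 1), five mice per group. Dosing on days 1, 5 and 9: 100 mg/kg i.p. PGP-4008·HCl with or without 5 mg/kg doxorubicin. Caliper volumes calculated as (L×W²)/2 through day 15; unpaired t-test with Welch correction.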

Series [7] deals with Mus musculus. The experiment in a line: In vivo tumor growth inhibition in mice when […] at a day 15. Format: functional. In outline: as §1
In series [8] the test system is Mus musculus. Put plainly: In vivo tumor growth inhibition in mice when administered […] at a day 9. Format: functional. The procedure, abridged: as §1
Series [9] concerns Mus musculus. Put plainly: In vivo tumor growth inhibition in mice when administered subcutaneously at a day 5. The format is functional. The note with it: in the assay text read “intraperitoneally” for “subcutaneously”. The procedure, abridged:
as §1

Series [10] deals with Mus musculus. The experiment in a line: In vivo tumor growth inhibition in mice when administered […] at a day 12. Format: functional. The procedure, abridged:
as §1

Several values for one entry are separate records, joined by “and”; a condition that tells them apart may be missing. Equal entries are not always repeated.

T1 sequence (P08183 whole entry): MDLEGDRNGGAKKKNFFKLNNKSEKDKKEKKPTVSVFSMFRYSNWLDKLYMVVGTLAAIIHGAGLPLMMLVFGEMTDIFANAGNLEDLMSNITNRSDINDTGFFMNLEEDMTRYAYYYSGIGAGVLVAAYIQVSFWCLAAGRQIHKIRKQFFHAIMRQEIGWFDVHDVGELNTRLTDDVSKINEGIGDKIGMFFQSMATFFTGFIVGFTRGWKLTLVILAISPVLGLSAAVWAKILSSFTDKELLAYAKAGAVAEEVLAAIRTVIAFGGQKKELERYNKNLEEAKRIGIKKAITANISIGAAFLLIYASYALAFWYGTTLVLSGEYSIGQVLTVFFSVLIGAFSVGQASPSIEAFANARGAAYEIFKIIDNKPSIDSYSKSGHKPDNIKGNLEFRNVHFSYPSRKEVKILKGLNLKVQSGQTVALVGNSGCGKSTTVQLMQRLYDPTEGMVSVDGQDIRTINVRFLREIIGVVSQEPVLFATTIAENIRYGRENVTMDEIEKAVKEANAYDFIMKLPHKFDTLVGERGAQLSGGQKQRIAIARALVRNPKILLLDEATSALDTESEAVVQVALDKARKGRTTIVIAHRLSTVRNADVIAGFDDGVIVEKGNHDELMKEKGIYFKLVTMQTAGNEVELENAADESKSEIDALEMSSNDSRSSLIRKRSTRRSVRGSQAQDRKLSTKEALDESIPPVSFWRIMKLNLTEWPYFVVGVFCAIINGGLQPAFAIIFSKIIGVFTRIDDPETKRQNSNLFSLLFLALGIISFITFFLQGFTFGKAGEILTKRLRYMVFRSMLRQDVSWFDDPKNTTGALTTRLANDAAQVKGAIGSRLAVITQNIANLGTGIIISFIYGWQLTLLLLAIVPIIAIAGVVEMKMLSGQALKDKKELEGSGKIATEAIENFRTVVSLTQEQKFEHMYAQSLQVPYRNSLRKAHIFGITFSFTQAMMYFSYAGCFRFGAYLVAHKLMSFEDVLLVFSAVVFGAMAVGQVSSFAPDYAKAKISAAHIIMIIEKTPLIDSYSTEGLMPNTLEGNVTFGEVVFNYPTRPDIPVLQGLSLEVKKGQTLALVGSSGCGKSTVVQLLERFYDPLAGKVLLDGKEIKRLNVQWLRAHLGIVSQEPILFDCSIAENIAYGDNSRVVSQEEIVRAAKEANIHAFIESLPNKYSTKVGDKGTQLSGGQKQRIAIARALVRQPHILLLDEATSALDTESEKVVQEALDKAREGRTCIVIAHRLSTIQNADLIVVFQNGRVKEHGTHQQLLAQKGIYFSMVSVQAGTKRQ
Chain of Multidrug resistance-associated protein 1 (P33527 whole entry): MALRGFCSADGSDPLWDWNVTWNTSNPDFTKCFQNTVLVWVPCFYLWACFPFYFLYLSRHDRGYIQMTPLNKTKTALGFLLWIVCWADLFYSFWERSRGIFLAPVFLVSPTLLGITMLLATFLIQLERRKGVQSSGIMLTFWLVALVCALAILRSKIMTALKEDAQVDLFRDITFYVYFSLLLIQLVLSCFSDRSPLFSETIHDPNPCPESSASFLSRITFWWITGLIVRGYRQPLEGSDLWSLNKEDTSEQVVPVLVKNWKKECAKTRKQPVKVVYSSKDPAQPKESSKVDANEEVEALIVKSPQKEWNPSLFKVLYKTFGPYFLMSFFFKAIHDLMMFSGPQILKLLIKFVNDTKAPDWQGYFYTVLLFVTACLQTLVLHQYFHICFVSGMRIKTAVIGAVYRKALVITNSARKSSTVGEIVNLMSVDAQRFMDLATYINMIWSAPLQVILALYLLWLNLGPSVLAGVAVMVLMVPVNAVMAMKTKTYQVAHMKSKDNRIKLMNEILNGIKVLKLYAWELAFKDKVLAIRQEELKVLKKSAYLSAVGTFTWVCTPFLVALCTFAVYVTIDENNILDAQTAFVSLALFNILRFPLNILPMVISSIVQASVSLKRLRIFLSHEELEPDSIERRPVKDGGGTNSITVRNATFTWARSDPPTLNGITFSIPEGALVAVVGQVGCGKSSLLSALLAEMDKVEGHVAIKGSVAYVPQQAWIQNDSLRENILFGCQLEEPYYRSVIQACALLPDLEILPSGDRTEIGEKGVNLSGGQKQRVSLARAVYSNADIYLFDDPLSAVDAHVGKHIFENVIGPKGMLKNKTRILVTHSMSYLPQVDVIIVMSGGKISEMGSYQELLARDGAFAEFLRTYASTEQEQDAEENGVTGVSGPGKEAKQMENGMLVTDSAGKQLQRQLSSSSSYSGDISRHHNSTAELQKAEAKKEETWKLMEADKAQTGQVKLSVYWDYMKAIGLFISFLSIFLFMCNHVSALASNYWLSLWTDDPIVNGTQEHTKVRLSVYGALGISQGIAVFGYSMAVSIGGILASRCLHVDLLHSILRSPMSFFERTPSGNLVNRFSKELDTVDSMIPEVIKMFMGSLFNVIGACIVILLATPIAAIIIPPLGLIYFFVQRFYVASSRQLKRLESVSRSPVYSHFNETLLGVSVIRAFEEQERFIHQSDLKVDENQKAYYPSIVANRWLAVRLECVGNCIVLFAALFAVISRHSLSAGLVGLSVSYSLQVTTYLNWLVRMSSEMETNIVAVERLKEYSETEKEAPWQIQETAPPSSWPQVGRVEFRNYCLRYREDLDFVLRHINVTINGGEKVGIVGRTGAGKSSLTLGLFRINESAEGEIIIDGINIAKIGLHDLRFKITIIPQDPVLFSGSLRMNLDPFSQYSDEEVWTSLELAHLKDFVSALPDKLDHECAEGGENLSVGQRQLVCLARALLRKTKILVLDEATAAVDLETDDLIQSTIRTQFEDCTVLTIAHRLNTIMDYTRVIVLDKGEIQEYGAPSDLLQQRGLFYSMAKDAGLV

For `Nc1c2c(nc3cc(Br)ccc13)N(Cc1ccccc1)CC2`, the Ratio in series [1] was 1.3; in [2], 1.3; in series [3] it was 1.7. For the same compound, the Toxicity in the series on MCF7 was determined as 94%.

As for `CCOC(=O)CNc1c2c(nc3ccccc13)N(Cc1ccccc1)CC2`, the Activity in series [4] and in series [5] was 0.9 each time. In the series with MCF-7 (Homo sapiens), the Toxicity is 33 µM.

`CN1CCN(CC(=O)Nc2c3c(nc4ccccc24)N(Cc2ccccc2)CC3)CC1`: the Ratio in series [1] is 1.1; in series [2] it was 6.8; in series [3], 7.5. For the same compound, the Toxicity with MCF7 is reported as 21%.

`O=C(CN1CCCCC1)Nc1c2c(nc3ccccc13)N(Cc1ccccc1)CC2`: the Ratio in series [1] stood at 1.1; in series [2] it was 16; in series [3], 18. Also, the values for the Activity in [4] and in series [5] were 1 and 9, respectively. The figures for the Toxicity in the series on MCF7 and in the series with MCF-7 (Homo sapiens) were 0% and 14 µM, respectively.

`CN1CCc2c1nc1ccccc1c2NC(=O)CNC(C)(C)C`: the Ratio came out at 1.2 in series [1], 2.7 in series [2] and 3.2 in [3]. The compound further displayed a Toxicity in the series with MCF7 of 28%.

`CC(C)NCC(=O)Nc1c2c(nc3ccccc13)N(C)CC2`: the Ratio in series [1] turned out to be 1.4; in series [2], 1.3; in series [3] it was 1.8. Further, in the series with MCF7, the Toxicity came to 39%.

For the compound `O=C(Nc1c2c(nc3ccccc13)N(Cc1ccccc1)CC2)c1ccc(F)c(C(F)(F)F)c1`, the figures for the Activity in series [4] and in [5] were 0.9 and 4.9, respectively. The Toxicity in the series with MCF-7 (Homo sapiens) was determined as 19 µM.

On to `Cc1ccc2nc3c(c(N)c2c1)CCN3Cc1ccccc1`, for which the Ratio in series [1] worked out at 1.2; in series [2], 1.3; in series [3] it was 1.5. The compound also showed a Toxicity with MCF7 of 81%.

As for `CC(C)(C)NCC(=O)Nc1c2c(nc3ccccc13)N(Cc1ccccc1)CC2`, the Ratio in series [1] is 0.9; in [2], 13; in series [3] it was 12. The same compound gave a Toxicity in the series on MCF7 of 29%.

Regarding `CN1CCc2c1nc1ccccc1c2NC(=O)CN1CCCCC1`, the Ratio worked out at 1.2 in [1], 3.4 in series [2] and 4.1 in series [3]. Besides, in the series on MCF7, the Toxicity is on record as 51%.

For the compound `O=C(Nc1c2c(nc3ccccc13)N(Cc1ccccc1)CC2)c1c(F)cccc1C(F)(F)F`, the Activity in [4] worked out at 0.9; in series [5], 2.5. This compound also displayed a Toxicity with MCF-7 (Homo sapiens) of 13 µM.

For the compound `Cc1ccc2c(N)c3c(nc2c1)N(Cc1ccccc1)CC3`, the Ratio in [1] was 1.7 and 1; in series [2], 0.9 and 0.7; in series [3] it was 1.6 and 0.7. For the same compound, the Toxicity with MCF7 is 77% and 98%.

Take `CN1CCc2c1nc1ccccc1c2NC(=O)CCc1cc(C(C)(C)C)c(O)c(C(C)(C)C)c1`: the Ratio in series [1], in series [2] and in [3] was 1 in each case. In the series on MCF7, this compound displayed a Toxicity of 99%.

In the case of `CN1CCc2c1nc1ccccc1c2NC(=O)C12CC3CC(CC(C3)C1)C2`, the Ratio in [1] is 0.9; in series [2], 5.2; in series [3] it was 4.7. Further, in the series with MCF7, the Toxicity was 29%.

`Fc1cccc(CNc2c3c(nc4ccccc24)N(Cc2ccccc2)CC3)c1`: the values for the Activity in series [4] and in series [5] were 0.7 and 1.2, respectively. The Toxicity in the series on MCF-7 (Homo sapiens) was greater than 65 µM.

Turning to `CN1CCc2c1nc1ccccc1c2/N=C(/c1ccccc1)N1CCCCC1`, the Ratio in series [1] was determined as 1; in series [2], 2.4; in [3] it was 2.4. The same compound returned a Toxicity in the series on MCF7 of 58%.

As for `Nc1c2c(nc3ccccc13)N(C1CCCCC1)CC2`, the Ratio stood at 0.6 in series [1], 1.3 in series [2] and 0.8 in series [3]. The compound further displayed a Toxicity with MCF7 of 97%.

For the compound `CCCCN1CCc2c1nc1cc(Br)ccc1c2N`, the Ratio amounted to 1 in [1], 1.1 in series [2] and 1.1 in [3]. Also, in the series on MCF7, the Toxicity amounted to 98%.

With `O=C(Nc1c2c(nc3ccccc13)N(Cc1ccccc1)CC2)c1c(F)ccc(F)c1F`, the Activity in series [4] was found to be 1; in series [5] it was 3.1. Also, the Toxicity in the series with MCF-7 (Homo sapiens) is greater than 58 µM.

Regarding `CCC(=O)Nc1c2c(nc3ccccc13)N(C)CC2`, in series [2], the Ratio turned out to be 1.6.

On to `CN1CCc2c1nc1ccccc1c2NC(=O)Cc1ccccc1`, for which the Ratio in series [2] amounted to 5.6.

For `Cc1cc(C)c2c(N)c3c(nc2c1)N(Cc1ccccc1)CC3`, the Ratio in series [1] was 1.4; in [2], 2.6; in [3] it was 3.6. The Toxicity in the series on MCF7 stood at 49%.

On to `CCCCN(CCCC)CC(=O)Nc1c2c(nc3ccccc13)N(C)CC2`, for which the Ratio turned out to be 1.3 in series [1], 3.2 in series [2] and 4.2 in [3]. Moreover, the Toxicity in the series on MCF7 came to 50%.

Take `Nc1c2c(nc3ccccc13)N(c1ccccc1)CC2`: the values for the Ratio in series [1], in series [2] and in series [3] were 1.1, 2.5 and 2.7, respectively. The Toxicity in the series on MCF7 stood at 52%.

As for `CN1CCc2c1nc1ccccc1c2NC(=O)CNCCc1ccc(O)cc1`, the results for the Ratio in [1], in series [2] and in series [3] were 1.4, 1.2 and 1.7, respectively. For the same compound, in the series with MCF7, the Toxicity turned out to be 21%.

With `CN1CCc2c1nc1cc(Br)ccc1c2N`, the Ratio in [1] was 1.6; in series [2], 0.8; in series [3], 1.3. The same compound gave a Toxicity in the series with MCF7 of 94%.

Regarding `COc1cccc2c1C(=O)c1c(O)c3c(c(O)c1C2=O)C[C@@](O)(C(=O)CO)C[C@@H]3O[C@H]1C[C@H](N)[C@H](O)[C@H](C)O1` [DOXORUBICIN], the Tumor volume in the series with Mus musculus [6] turned out to be 430 mm**3; in the series on Mus musculus [7] it was 1680 mm**3; in the series on Mus musculus [8] it was 860 mm**3; in the series with Mus musculus [9] it was 520 mm**3; in the series with Mus musculus [10] it was 1210 mm**3.

For the compound `COc1cccc2c1C(=O)c1c(O)c3c(c(O)c1C2=O)C[C@@](O)(C(=O)CO)C[C@@H]3O[C@H]1C[C@H](N)[C@H](O)[C@H](C)O1.O=C(Cc1ccccc1)Nc1c2c(nc3ccccc13)N(Cc1ccccc1)CC2`, the Tumor volume in the series with Mus musculus [6] amounted to 390 mm**3; in the series with Mus musculus [7] it was 670 mm**3; with Mus musculus [8], 520 mm**3; in the series on Mus musculus [9], 470 mm**3; with Mus musculus [10], 560 mm**3.

`O=C(Nc1c2c(nc3ccccc13)N(Cc1cccc(Cl)c1)CC2)C12CC3CC(CC(C3)C1)C2`: the Ratio was determined as 1.2 in series [1], 1 in [2] and 1.2 in series [3]. Also, the Toxicity in the series on MCF7 came to 33%.

On to `CCN(CC)CC(=O)Nc1c2c(nc3ccccc13)N(Cc1ccccc1)CC2`, for which the Ratio in [1] was found to be 1; in series [2], 15; in series [3], 15. In the series with MCF7, the Toxicity turned out to be 14%.

In the case of `CC(C)(C)c1cc(CCC(=O)Nc2c3c(nc4ccccc24)N(Cc2ccccc2)CC3)cc(C(C)(C)C)c1O`, the Ratio in series [1] worked out at 1.2; in series [2] it was 11; in [3] it was 13.2. The same compound displayed a Toxicity with MCF7 of 50%.

As for `Nc1c2c(nc3ccccc13)N(Cc1ccccc1)CC2`, the Ratio in [1] came out at 1; in [2], 3.1; in series [3] it was 3.1. Besides, the Activity in series [4] and in series [5] was 1 in each case. The figures for the Toxicity with MCF7 and in the series on MCF-7 (Homo sapiens) were 47% and 6.2 µM, respectively.

`Nc1c2c(nc3cc(Br)ccc13)N(C1CCCCC1)CC2`: the Ratio in series [1], in series [2] and in series [3] was 1 in each case. The same compound gave a Toxicity in the series on MCF7 of 99%.

On to `CC(C)NCC(=O)Nc1c2c(nc3ccccc13)N(Cc1ccccc1)CC2`, for which the figures for the Ratio in [1], in series [2] and in series [3] were 1, 13 and 13, respectively. Moreover, the Toxicity with MCF7 amounted to 45%.

As for `COc1cc(CNc2c3c(nc4ccccc24)N(Cc2ccccc2)CC3)cc(OC)c1`, the Activity came to 0.9 in [4] and 1.4 in series [5]. The compound also returned a Toxicity in the series with MCF-7 (Homo sapiens) of 47 µM.

On to `Fc1ccc(CNc2c3c(nc4ccccc24)N(Cc2ccccc2)CC3)cc1`, for which the Activity turned out to be 0.7 in [4] and 1.3 in series [5]. Moreover, the Toxicity with MCF-7 (Homo sapiens) is greater than 65 µM.

Consider `CCN(CC)CC(=O)Nc1c2c(nc3ccccc13)N(C)CC2`, for which the Ratio in series [1] was 1.2; in series [2] it was 5; in series [3], 6. The same compound came in with a Toxicity with MCF7 of 30%.
